Laboratory results taken from ChEMBL document CHEMBL2203235, “Optimization of a natural product-based class of γ-secretase modulators” (J Med Chem, 2012).

How the values were obtained:
[1] = Modulation of gamma secretase in CHO-2B7 cells assessed as reduction in amyloid beta 40 level after 5 hrs by MSD ELISA; type: cell-based; settings: Cricetulus griseus, CHO-2B7, 5 h
[2] = Metabolic stability in human liver microsomes assessed as compound remaining at 1 uM at 60 mins by LC/MS/MS analysis in absence of NADPH; type: ADME, Microsome; settings: liver microsomes, read-out: Stability
Procedure, shortened: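 Human liver microsomes were run without NADPH as a qualitative read of susceptibility to enzymatic hydrolysis. The read-out was percent parent remaining at 60 min.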

[3] = Modulation of gamma secretase in CHO-2B7 cells assessed as reduction in amyloid beta 42 level after 5 hrs by MSD ELISA; type: cell-based; settings: Cricetulus griseus, CHO-2B7, 5 h
Liver microsomes = assay: Metabolic stability in human liver microsomes at 1 uM after 60 mins by LC/MS/MS analysis; settings: 1 h

Row | Stability (Liver microsomes) | SMILES | IC50 [1] | remaining at 1 h, 1 µM [2] | IC50 [3]
1 | – | CC(=O)O[C@@H]([C@H]1C[C@@H](C)[C@H]2[C@H](O1)[C@H](O)[C@@]1(C)[C@@H]3CC[C@H]4C(C)(C)[C@@H](OC(=O)N5CCOCC5)CC[C@@]45C[C@@]35CC[C@]21C)C(C)(C)O | 14000 nM | 2% | 310 nM
2 | – | CCO[C@H](C(C)C)[C@H]1C[C@@H](C)[C@H]2[C@H](O1)[C@H](O)[C@@]1(C)[C@@H]3CC[C@H]4C(C)(C)[C@@H](O)CC[C@@]45C[C@@]35CC[C@]21C | – | 85% | 4400 nM
3 | – | CCO[C@@H]([C@H]1C[C@@H](C)[C@H]2[C@H](O1)[C@H](O)[C@@]1(C)[C@@H]3CC[C@H]4C(C)(C)[C@@H](O)CC[C@@]45C[C@@]35CC[C@]21C)C(C)(C)O | 5500 nM | 100% | 350 nM
4 | – | CNC(=O)O[C@H](C(C)C)[C@H]1C[C@@H](C)[C@H]2[C@H](O1)[C@H](O)[C@@]1(C)[C@@H]3CC[C@H]4C(C)(C)[C@@H](OC(=O)NC5CNC5)CC[C@@]45C[C@@]35CC[C@]21C | 5000 nM | 110% | 120 nM
5 | – | CCO[C@@H]([C@H]1C[C@@H](C)[C@H]2[C@H](O1)[C@H](O)[C@@]1(C)[C@@H]3CC[C@H]4C(C)(C)[C@@H](OC(=O)N5CCOCC5)CC[C@@]45C[C@@]35CC[C@]21C)C(C)(C)O | 2000 nM | 77% | 220 nM
6 | Stable | CC(C)[C@@H](OC(=O)N1CCC1)[C@H]1C[C@@H](C)[C@H]2[C@H](O1)[C@H](O)[C@@]1(C)[C@@H]3CC[C@H]4C(C)(C)[C@@H](O[C@H]5CN(CCCC(=O)O)CCO5)CC[C@@]45C[C@@]35CC[C@]21C | 7500 nM | – | 280 nM
7 | Stable | CC(C)[C@@H](OC(=O)N1CCC1)[C@H]1C[C@@H](C)[C@H]2[C@H](O1)[C@H](O)[C@@]1(C)[C@@H]3CC[C@H]4C(C)(C)[C@@H](OC(=O)N[C@H]5CCNC5=O)CC[C@@]45C[C@@]35CC[C@]21C | 1000 nM | – | 400 nM
8 | Stable | CCO[C@@H]([C@H]1C[C@@H](C)[C@H]2[C@H](O1)[C@H](O)[C@@]1(C)[C@@H]3CC[C@H]4C(C)(C)[C@@H](O[C@H]5CN(CCN6CCC6)CCO5)CC[C@@]45C[C@@]35CC[C@]21C)C(C)(C)O | 2900 nM | – | 110 nM
9 | Stable | CCO[C@@H]([C@H]1C[C@@H](C)[C@H]2[C@H](O1)[C@H](O)[C@@]1(C)[C@@H]3CC[C@H]4C(C)(C)[C@@H](O[C@H]5CN(CC)CCO5)CC[C@@]45C[C@@]35CC[C@]21C)C(C)(C)O | 2700 nM | – | 210 nM
10 | Stable | CCO[C@@H]([C@H]1C[C@@H](C)[C@H]2[C@H](O1)[C@H](O)[C@@]1(C)[C@@H]3CC[C@H]4C(C)(C)[C@@H](O[C@H]5CN(CCN(C)C)CCO5)CC[C@@]45C[C@@]35CC[C@]21C)C(C)(C)O | 3200 nM | – | 130 nM
11 | Stable | CCO[C@@H]([C@H]1C[C@@H](C)[C@H]2[C@H](O1)[C@H](O)[C@@]1(C)[C@@H]3CC[C@H]4C(C)(C)[C@@H](O[C@H]5CN(C6CNC6)CCO5)CC[C@@]45C[C@@]35CC[C@]21C)C(C)(C)O | 2400 nM | – | 100 nM
12 | Stable | CCO[C@@H]([C@H]1C[C@@H](C)[C@H]2[C@H](O1)[C@H](O)[C@@]1(C)[C@@H]3CC[C@H]4C(C)(C)[C@@H](OC(=O)N5CCN(CC(=O)O)CC5)CC[C@@]45C[C@@]35CC[C@]21C)C(C)(C)O | 10000 nM | – | 290 nM
13 | Stable | CC(C)[C@@H](OC(=O)N1CCC1)[C@H]1C[C@@H](C)[C@H]2[C@H](O1)[C@H](O)[C@@]1(C)[C@@H]3CC[C@H]4C(C)(C)[C@@H](OC(=O)NCC(=O)O)CC[C@@]45C[C@@]35CC[C@]21C | 7200 nM | – | 420 nM
14 | Stable | CC(C)[C@@H](OC(=O)N1CCC1)[C@H]1C[C@@H](C)[C@H]2[C@H](O1)[C@H](O)[C@@]1(C)[C@@H]3CC[C@H]4C(C)(C)[C@@H](O[C@H]5CN([C@@H]6CCNC6=O)CCO5)CC[C@@]45C[C@@]35CC[C@]21C | 15000 nM | – | 490 nM
15 | Stable | CC(C)[C@@H](OC(=O)N1CCC1)[C@H]1C[C@@H](C)[C@H]2[C@H](O1)[C@H](O)[C@@]1(C)[C@@H]3CC[C@H]4C(C)(C)[C@@H](O[C@H]5CN(C6COC6)CCO5)CC[C@@]45C[C@@]35CC[C@]21C | 11000 nM | – | 560 nM
16 | Stable | CCO[C@@H]([C@H]1C[C@@H](C)[C@H]2[C@H](O1)[C@H](O)[C@@]1(C)[C@@H]3CC[C@H]4C(C)(C)[C@@H](O[C@H]5CN(CCN6CCOC6=O)CCO5)CC[C@@]45C[C@@]35CC[C@]21C)C(C)(C)O | 1900 nM | – | 150 nM
17 | Stable | CC(C)[C@@H](OC(=O)N1CCC1)[C@H]1C[C@@H](C)[C@H]2[C@H](O1)[C@H](O)[C@@]1(C)[C@@H]3CC[C@H]4C(C)(C)[C@@H](OC(=O)N[C@H]5CCCNC5=O)CC[C@@]45C[C@@]35CC[C@]21C | 6400 nM | – | 280 nM
18 | Stable | CC(C)[C@@H](OC(=O)N1CCC1)[C@H]1C[C@@H](C)[C@H]2[C@H](O1)[C@H](O)[C@@]1(C)[C@@H]3CC[C@H]4C(C)(C)[C@@H](O[C@H]5CN(C)CCO5)CC[C@@]45C[C@@]35CC[C@]21C | 8400 nM | – | 770 nM

Row | SMILES | Stability (Liver microsomes) | IC50 [1] | remaining at 1 h, 1 µM [2] | IC50 [3]
19 | CC(C)[C@@H](OC(=O)N1CCC1)[C@H]1C[C@@H](C)[C@H]2[C@H](O1)[C@H](O)[C@@]1(C)[C@@H]3CC[C@H]4C(C)(C)[C@@H](OC(=O)NCCNS(=O)(=O)C(F)(F)F)CC[C@@]45C[C@@]35CC[C@]21C | Stable | 11000 nM | – | 1500 nM
20 | CC(C)[C@@H](OC(=O)N1CCC1)[C@H]1C[C@@H](C)[C@H]2[C@H](O1)[C@H](O)[C@@]1(C)[C@@H]3CC[C@H]4C(C)(C)[C@@H](OC(=O)NC5CN(C)C5)CC[C@@]45C[C@@]35CC[C@]21C | Stable | 6500 nM | – | 170 nM
21 | CCO[C@@H]([C@H]1C[C@@H](C)[C@H]2[C@H](O1)[C@H](O)[C@@]1(C)[C@@H]3CC[C@H]4C(C)(C)[C@@H](O[C@H]5CN(CC(=O)N6CCOCC6)CCO5)CC[C@@]45C[C@@]35CC[C@]21C)C(C)(C)O | Stable | 14000 nM | – | 230 nM
22 | CNC(=O)O[C@H]1CC[C@]23C[C@]24CC[C@]2(C)[C@@H]5[C@H](O[C@@H]([C@H](OC(=O)N6CCC6)C(C)C)C[C@H]5C)[C@H](O)[C@@]2(C)[C@@H]4CC[C@H]3C1(C)C | Stable | 8700 nM | – | 760 nM
23 | CC(C)CC(=O)N1CCO[C@@H](O[C@H]2CC[C@]34C[C@]35CC[C@]3(C)[C@@H]6[C@H](O[C@@H]([C@H](OC(=O)N7CCC7)C(C)C)C[C@H]6C)[C@H](O)[C@@]3(C)[C@@H]5CC[C@H]4C2(C)C)C1 | Stable | 11000 nM | – | 1300 nM
24 | CCO[C@@H]([C@H]1C[C@@H](C)[C@H]2[C@H](O1)[C@H](O)[C@@]1(C)[C@@H]3CC[C@H]4C(C)(C)[C@@H](O[C@H]5CN(C(=O)CC6CN(C)C6)CCO5)CC[C@@]45C[C@@]35CC[C@]21C)C(C)(C)O | Stable | 3100 nM | – | 150 nM
25 | CCO[C@@H]([C@H]1C[C@@H](C)[C@H]2[C@H](O1)[C@H](O)[C@@]1(C)[C@@H]3CC[C@H]4C(C)(C)[C@@H](OC(=O)NCCN(C)C)CC[C@@]45C[C@@]35CC[C@]21C)C(C)(C)O | Stable | 17000 nM | – | 240 nM
26 | CCO[C@@H]([C@H]1C[C@@H](C)[C@H]2[C@H](O1)[C@H](O)[C@@]1(C)[C@@H]3CC[C@H]4C(C)(C)[C@@H](OC(=O)NC5CN(C)C5)CC[C@@]45C[C@@]35CC[C@]21C)C(C)(C)O | Stable | 980 nM | – | 65 nM
27 | CCO[C@@H]([C@H]1C[C@@H](C)[C@H]2[C@H](O1)[C@H](O)[C@@]1(C)[C@@H]3CC[C@H]4C(C)(C)[C@@H](OC(=O)N5CC[C@@H](C(=O)O)C5)CC[C@@]45C[C@@]35CC[C@]21C)C(C)(C)O | Stable | 14000 nM | – | 540 nM
28 | CCO[C@@H]([C@H]1C[C@@H](C)[C@H]2[C@H](O1)[C@H](O)[C@@]1(C)[C@@H]3CC[C@H]4C(C)(C)[C@@H](O[C@H]5CN(CCCC(=O)O)CCO5)CC[C@@]45C[C@@]35CC[C@]21C)C(C)(C)O | Stable | 6500 nM | – | 630 nM
29 | CCO[C@@H]([C@H]1C[C@@H](C)[C@H]2[C@H](O1)[C@H](O)[C@@]1(C)[C@@H]3CC[C@H]4C(C)(C)[C@@H](O[C@H]5CN(CCF)CCO5)CC[C@@]45C[C@@]35CC[C@]21C)C(C)(C)O | Stable | 4700 nM | – | 240 nM
30 | CCO[C@@H]([C@H]1C[C@@H](C)[C@H]2[C@H](O1)[C@H](O)[C@@]1(C)[C@@H]3CC[C@H]4C(C)(C)[C@@H](OC(=O)N[C@@H]5CCNC5=O)CC[C@@]45C[C@@]35CC[C@]21C)C(C)(C)O | Stable | 2500 nM | – | 140 nM
